Laboratory results: ChEMBL document CHEMBL4152376, “Optimization of 8-Hydroxyquinolines as Inhibitors of Catechol O-Methyltransferase” (J Med Chem, 2018)
pIC50: −log10 of the molar value.

Key:
[1] = molecular target: T1, Catechol O-methyltransferase (Homo sapiens, UniProt P21964); experiment: Inhibition of c-terminal hexa-His tagged human MB-COMT (unknown origin)
T1 sequence (P21964 whole entry): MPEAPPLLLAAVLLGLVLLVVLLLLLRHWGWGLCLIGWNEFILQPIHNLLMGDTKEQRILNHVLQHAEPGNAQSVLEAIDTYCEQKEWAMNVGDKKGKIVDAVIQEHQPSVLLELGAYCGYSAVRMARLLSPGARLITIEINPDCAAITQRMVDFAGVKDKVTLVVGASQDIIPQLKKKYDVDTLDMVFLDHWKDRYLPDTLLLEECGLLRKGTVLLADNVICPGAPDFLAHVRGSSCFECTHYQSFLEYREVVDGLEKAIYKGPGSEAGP

[2] = molecular target: T1, Catechol O-methyltransferase; experiment: Inhibition of c-terminal hexa-His tagged human MB-COMT expressed in HEK293 cell membrane homogenate using norepinephrine as substrate after 1 hr in presence of SAM by MTase glo methyltransferase assay
Procedure, shortened: (§1)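 Membrane homogenate of HEK293 cells expressing C-terminal His6 MB-COMT (human about 7 ng, rat about 4 ng per well, protein by Bradford […]). 20 µM SAM and 7 µM norepinephrine in 50 mM Tris, 5–10 mM MgCl2, 2.5 mM DTT, pH 6.9, final DMSO 1.5%. 1 h at 37 °C, then MTase-Glo luminescence. […] 4-parameter IC50 fit; triplicate points, three experiments.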

[3] = Clearance in rat hepatocytes assessed as per million cells; type: ADME, cell-based, Hepatocyte; conditions: read-out: CLH
[4] = molecular target: T1, Catechol O-methyltransferase; experiment: Inhibition of c-terminal hexa-His tagged human S-COMT expressed in HEK293-6E cell membrane homogenate using 7,8-dihydroxy-4-methylcoumarin as substrate after 1 hr in presence of SAM by MTase glo methyltransferase assay
Procedure, shortened: (§2)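 His6-tagged S-COMT (human or rat), expressed in 293-6E cells and purified by Ni-NTA and size exclusion, 1 ng per well. 20 µM SAM and 10 µM 7,8-dihydroxy-4-methylcoumarin in pH 6.9 Tris/MgCl2/DTT buffer, 1.5% DMSO. 1 h at 37 °C, then MTase-Glo luminescence read against a SAH standard curve. […] 4-parameter IC50; triplicate wells, three runs.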

[5] = Drug uptake in brain of C57BL/6J mouse at 10 mg/kg, ip measured at 1 hr post dose; type: ADME, organism-based; conditions: for concentration at 1 h: C57BL/6J, brain, read-out: Drug uptake; for Drug uptake: in vivo, 1 h, BLD = below limit of detection
Procedure, shortened: (§3)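 Male C57BL/6J mice (8 weeks), single ip injection of 10 mg/kg suspended in 0.1% Tween80/0.1% antifoam/1% methylcellulose at 10 mL/kg. Two mice per timepoint; at 1 h, plasma separated at 4 °C and brain homogenized in 4 volumes PBS pH 7.4. Total brain and plasma levels measured.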

[6] = Plasma concentration C57BL/6J mouse at 10 mg/kg, ip measured at 1 hr post dose; type: ADME, organism-based; procedure, shortened: as §3
Rattus norvegicus [7] = experiment: Oral bioavailability in rat at 3/10 mg/kg; type: ADME, organism-based; conditions: in vivo
Procedure, shortened: (§4)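 Rat pharmacokinetics after a 1 mpk iv dose (n=3) and a 3 or 10 mpk oral dose (n=3).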

[8] = Half life in rat at 1 mg/kg, iv or 3/10 mg/kg, po; type: ADME, organism-based; conditions: in vivo; procedure, shortened: as §4
Rattus norvegicus [9] = experiment: Volume of distribution at steady state in rat at 1 mg/kg, iv or 3/10 mg/kg, po; type: ADME, organism-based; conditions: in vivo; procedure, shortened: as §4
[10] = Efflux ratio of permeability in MDCK cells; type: ADME, cell-based, Canis lupus familiaris; conditions: dog
Procedure, shortened: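 Efflux ratio taken as […] transport across P-glycoprotein-expressing MDCK cells.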

[11] = Fraction unbound in rat plasma by equilibrium dialysis; type: ADME, cell-free
Procedure, shortened: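 Percent free drug in mouse or rat plasma, measured by equilibrium dialysis.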

[12] = Apparent permeability of the compound in MDCK cells; type: ADME, cell-based, Canis lupus familiaris; conditions: dog
[13] = molecular target: T2, Catechol O-methyltransferase (Rattus norvegicus, UniProt P22734); experiment: Inhibition of c-terminal hexa-His tagged rat MB-COMT expressed in HEK293 cell membrane homogenate using norepinephrine as substrate after 1 hr in presence of SAM by MTase glo methyltransferase assay; procedure, shortened: as §1
T2 sequence (P22734 whole entry): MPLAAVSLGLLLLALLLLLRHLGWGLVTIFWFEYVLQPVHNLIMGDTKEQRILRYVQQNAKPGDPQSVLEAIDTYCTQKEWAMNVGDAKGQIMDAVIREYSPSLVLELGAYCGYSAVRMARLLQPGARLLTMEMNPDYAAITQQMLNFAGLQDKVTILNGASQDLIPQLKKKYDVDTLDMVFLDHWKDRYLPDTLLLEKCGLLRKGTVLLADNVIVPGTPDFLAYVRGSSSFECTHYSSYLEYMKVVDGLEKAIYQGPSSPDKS

[14] = molecular target: T2, Catechol O-methyltransferase; experiment: Inhibition of c-terminal hexa-His tagged rat S-COMT expressed in HEK293-6E cell membrane homogenate using 7,8-dihydroxy-4-methylcoumarin as substrate after 1 hr in presence of SAM by MTase glo methyltransferase assay; procedure, shortened: as §2
[15] = Unbound plasma concentration in Sprague-Dawley rat 10 mg/kg, po after 4 hrs by ES-UPLC analysis; type: ADME, organism-based; conditions: in vivo
Procedure, shortened: (§5)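 Sprague Dawley rats given 10 mg/kg po; CSF, plasma and brain collected at 4 h. Drug measured in CSF; free plasma and brain levels computed from total levels using plasma protein and brain tissue binding fractions. Free CSF derived from CSF binding by equilibrium dialysis with pooled rat CSF. Ratios taken from these values.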

[16] = Unbound drug level in brain of Sprague-Dawley rat at 10 mg/kg, po after 4 hrs by ES-UPLC analysis; type: ADME, organism-based; conditions: in vivo; procedure, shortened: as §5
[17] = Drug level in CSF of Sprague-Dawley rat at 10 mg/kg, po after 4 hrs by ES-UPLC analysis; type: ADME, organism-based, Cerebrospinal fluid; conditions: read-out: Drug uptake; procedure, shortened: as §5
[18] = Ratio of drug level in CSF of Sprague-Dawley rat to unbound plasma concentration in Sprague-Dawley rat at 10 mg/kg, po after 4 hrs by ES-UPLC analysis; type: ADME, organism-based; conditions: in vivo; procedure, shortened: as §5
[19] = Ratio of drug level in CSF of Sprague-Dawley rat to unbound brain concentration in Sprague-Dawley rat at 10 mg/kg, po after 4 hrs by ES-UPLC analysis; type: ADME, organism-based; conditions: in vivo; procedure, shortened: as §5
[20] = Ratio of unbound drug level in CSF of Sprague-Dawley rat to unbound plasma concentration in Sprague-Dawley rat at 10 mg/kg, po after 4 hrs by ES-UPLC analysis; type: ADME, organism-based; conditions: CSF and plasma; procedure, shortened: as §5
Rattus norvegicus [21] = experiment: In vivo inhibition of COMT in Sprague-Dawley rat assessed as HVA levels in CSF at 10 mg/kg, po measured at 4 hrs post dose by LC-MS analysis relative to control; type: functional; set-up: scale not given: the % may be the effect or the level left
Procedure, shortened: (§6)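 Male Sprague Dawley rats (176–200 g on arrival) dosed orally at 10 mg/kg in Tween80/antifoam/methylcellulose suspension, 10 mL/kg, vehicle group as control (n=5–10). At 4 h under isoflurane, CSF drawn from cisterna magna. HVA and DOPAC quantified by LC-MS against standards in 0.01 M perchloric acid/aCSF with d5 internal standards. Reported as % of vehicle.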

Rattus norvegicus [22] = experiment: In vivo inhibition of COMT in Sprague-Dawley rat assessed as DOPAC levels in CSF at 10 mg/kg, po measured at 4 hrs post dose by LC-MS analysis relative to control; type: functional; procedure, shortened: as §6
[23] = Protein binding in CSF of Sprague-Dawley rat at 2 uM by equilibrium dialysis; type: ADME, tissue-based, Cerebrospinal fluid; conditions: read-out: PB (converted)
Procedure, shortened: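 Binding in pooled rat CSF measured by equilibrium dialysis at 2 µM test concentration.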

Compound	pIC50 [2]	hepatocyte CLint [3]	pIC50 [4]	concentration at 1 h [5]	concentration at 1 h [6]	F (Rattus norvegicus [7])	half-life [8]	Vdss (Rattus norvegicus [9])	further results
O=S(=O)(O)c1ccc(O)c2ncccc12	–	–	–	–	–	–	–	–	pIC50 [1]: 5.20
O=S(=O)(c1ccc(O)c2ncccc12)N1CCCC1	8.10	177 µL/min/1e6 cells	5.70	10.5 ng/g	0.068 µg/mL	–	–	–	–
COc1ccc(S(=O)(=O)N2CCCC2)c2cccnc12	< 5.00	–	–	–	–	–	–	–	–
CCS(=O)(=O)c1ccc(O)c2ncccc12	7.30	39 µL/min/1e6 cells	5.80	11 ng/g	0.25 µg/mL	–	–	–	–
Cc1ccc(C(=O)c2ccc(O)c3ncccc23)cc1	5.40	–	–	–	–	–	–	–	–
O=S(=O)(c1cc(Cl)c(O)c2ncccc12)N1CCCC1	8.00	14 µL/min/1e6 cells	5.50	1150 ng/g	16.2 µg/mL	33%	8.6 h	0.8 L/kg	efflux ratio [10]: 0.4; Fu [11]: 0.5
Cc1ccc(S(=O)(=O)c2cc(Cl)c(O)c3ncccc23)cc1	6.50	78 µL/min/1e6 cells	< 5.00	1690 ng/g	9.78 µg/mL	45%	0.31 h	0.67 L/kg	efflux ratio [10]: 2.2; Papp [12]: > 100 nm/s
Cc1ccc(S(=O)(=O)c2cc(C(F)(F)F)c(O)c3ncccc23)cc1	< 5.00	–	< 5.00	–	–	–	–	–	–
O=S(=O)(c1ccc(C(F)(F)F)cc1)c1ccc(O)c2ncccc12	7.20	46 µL/min/1e6 cells	5.90	–	3.54 µg/mL	–	–	–	Drug uptake [5]: Bld
O=S(=O)(c1cc(F)c(O)c2ncccc12)C1CCCC1	8.70	19 µL/min/1e6 cells	5.60	1910 ng/g	6.16 µg/mL	32%	7.7 h	0.41 L/kg	pIC50 [13]: > 9.00; pIC50 [14]: 5.10; efflux ratio [10]: 0.5; Fu [11]: 0.2; Cp(f) [15]: 0.019 µM; Drug uptake(free) [16]: 12.8 nM; concentration at 4 h [17]: 0.321 µM; Ratio [18]: 16.5; Ratio [19]: 25; Kp uu at 4 h [20]: 7.3; Activity (Rattus norvegicus [21]): 66%; CSF DOPAC level (% of vehicle) (Rattus norvegicus [22]): 218%; fraction unbound at 2 µM [23]: 0.43
O=S(=O)(c1ccc(O)c2ncccc12)C1CCCC1	8.20	–	6.30	–	0.173 µg/mL	24%	0.18 h	1.8 L/kg	Fu [11]: 0.5; Drug uptake [5]: Bld
O=S(=O)(c1ccc(O)c2ncccc12)N1CCC(c2ccc(F)cc2)C1 (stereo not given)	8.50	255 µL/min/1e6 cells	–	–	–	–	–	–	–
O=S(=O)(c1ccc(F)cc1)c1cc(F)c(O)c2ncccc12	8.40	15 µL/min/1e6 cells	5.80	527 ng/g	5.72 µg/mL	100%	4.5 h	3.5 L/kg	pIC50 [13]: > 9.00; pIC50 [14]: < 5.00; efflux ratio [10]: 0.7; Papp [12]: > 100 nm/s; Cp(f) [15]: 0.048 µM; Drug uptake(free) [16]: 7.7 nM; concentration at 4 h [17]: 0.127 µM; Ratio [18]: 2.6; Ratio [19]: 16; Kp uu at 4 h [20]: 1.2; Activity (Rattus norvegicus [21]): 86%; CSF DOPAC level (% of vehicle) (Rattus norvegicus [22]): 173%; fraction unbound at 2 µM [23]: 0.47
Cc1ccc(S(=O)(=O)c2cc(O)c3ncccc3c2)cc1	–	–	–	–	–	–	–	–	pIC50 [1]: 5.80
Cc1ccc(S(=O)(=O)c2cc(Br)c(O)c3ncccc23)cc1	5.90	–	< 5.00	–	–	–	–	–	–
O=C(c1ccc(O)c2ncccc12)N1CCCC1	< 5.00	–	–	–	–	–	–	–	–
Cc1ccc(S(=O)(=O)c2ccc(O)c3ncccc23)cc1	7.70	–	6.30	–	–	–	–	–	pIC50 [1]: 7.70
Cc1cc(S(=O)(=O)N2CCCC2)c2cccnc2c1O	7.70	103 µL/min/1e6 cells	5.50	55 ng/g	0.576 µg/mL	–	–	–	–
O=S(=O)(c1ccc(F)cc1)c1cc(Cl)c(O)c2ncccc12	6.70	4 µL/min/1e6 cells	< 5.00	5660 ng/g	16.6 µg/mL	23%	8.9 h	0.23 L/kg	efflux ratio [10]: 0.8; Fu [11]: 0.5
Cc1ccc(-c2ccc(O)c3ncccc23)cc1	6.60	–	–	–	–	–	–	–	–
O=S(=O)(c1cc(Cl)c(O)c2ncccc12)C1CCCC1	7.70	18 µL/min/1e6 cells	5.10	2790 ng/g	14.7 µg/mL	37%	11 h	0.3 L/kg	pIC50 [13]: > 9.00; pIC50 [14]: < 5.00; Fu [11]: 0.5; Cp(f) [15]: 0.032 µM; Drug uptake(free) [16]: 5.6 nM; concentration at 4 h [17]: 0.358 µM; Ratio [18]: 11; Ratio [19]: 64; Activity (Rattus norvegicus [21]): 97%; CSF DOPAC level (% of vehicle) (Rattus norvegicus [22]): 213%
O=S(=O)(c1cc(C(F)(F)F)c(O)c2ncccc12)C1CCCC1	< 5.00	–	< 5.00	–	–	–	–	–	–
O=S(=O)(c1ccc(C(F)(F)F)cc1)c1cc(F)c(O)c2ncccc12	7.10	12 µL/min/1e6 cells	5.20	1090 ng/g	2.54 µg/mL	66%	3.5 h	3.8 L/kg	efflux ratio [10]: 1.1; Fu [11]: 0.6
Cc1ccc(S(=O)(=O)c2cc(F)c(O)c3ncccc23)cc1	8.20	36 µL/min/1e6 cells	6.30	518 ng/g	1.74 µg/mL	34%	0.26 h	1.2 L/kg	–
Oc1cccc2cccnc12 [OXYQUINOLINE]	5.80	–	–	–	–	–	–	–	pIC50 [1]: 5.50
